Measurements: publication PMC3799977 (Toxicology and applied pharmacology, 2012)

Assays:
[1] = test system: IL-17A mRNA expression in mouse T lymphoma EL4 cells; assay: IL-17A mRNA expression in EL4 cells; assay type: cell-based; settings: 6 h; for IL-17 gene expression, dose dependence: PMA/ionomycin-stimulated EL4 cells, 1, 3, 10 or 30 μM; for IL-17 mRNA expression, real-time PCR: highest dose 30 μM
Summary of the method: (§1)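 EL4 cells were plated at 2 × 10^6 cells/ml in RPMI-1640 with 10% FBS. Next day they were stimulated with PMA (5 ng/ml) plus ionomycin (1 μM) and given vehicle or 1, 3, 10 or 30 μM test compound at 37°C for 6 h. TRIzol RNA was reverse-transcribed and TaqMan real-time PCR run, normalized to β-actin. Results were expressed relative to stimulated vehicle (=1), mean ± SD, three experiments.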

mouse RORα = biological target: T1, mouse RORα (Mus musculus, UniProt P51448); assay: CHO-K1 cell-based RORα reporter gene assay; settings: for RORα inverse agonistic activity (in words): Fig. 2A; for RIC20 (20% relative inhibitory concentration), RORα assay: inverse agonistic activity, CHO-K1 cells, 24 hr; for ROR activity (RORα): data not shown
T1 sequence (P51448 1-467 isoform P51448-2): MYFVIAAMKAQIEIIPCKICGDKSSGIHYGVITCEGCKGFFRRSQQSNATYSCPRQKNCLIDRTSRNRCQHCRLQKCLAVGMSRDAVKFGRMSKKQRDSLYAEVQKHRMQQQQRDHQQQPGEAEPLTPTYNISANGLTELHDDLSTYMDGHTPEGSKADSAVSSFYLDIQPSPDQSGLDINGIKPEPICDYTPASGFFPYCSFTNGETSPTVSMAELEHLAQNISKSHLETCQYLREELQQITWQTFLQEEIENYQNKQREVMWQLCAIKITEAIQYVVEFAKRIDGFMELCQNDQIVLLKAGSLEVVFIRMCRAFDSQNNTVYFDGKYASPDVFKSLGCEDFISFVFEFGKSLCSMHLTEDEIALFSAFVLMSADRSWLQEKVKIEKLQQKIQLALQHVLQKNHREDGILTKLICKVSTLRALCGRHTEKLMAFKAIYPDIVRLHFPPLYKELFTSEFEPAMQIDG

mouse RORγ = biological target: T2, mouse RORγ (Mus musculus, UniProt P51450); assay: CHO-K1 cell-based RORγ reporter gene assay; settings: for RIC20 (20% relative inhibitory concentration), RORγ assay: inverse agonistic activity, CHO-K1 cells, 24 hr; for ROR activity (RORγ): data not shown
T2 sequence (P51450 1-516): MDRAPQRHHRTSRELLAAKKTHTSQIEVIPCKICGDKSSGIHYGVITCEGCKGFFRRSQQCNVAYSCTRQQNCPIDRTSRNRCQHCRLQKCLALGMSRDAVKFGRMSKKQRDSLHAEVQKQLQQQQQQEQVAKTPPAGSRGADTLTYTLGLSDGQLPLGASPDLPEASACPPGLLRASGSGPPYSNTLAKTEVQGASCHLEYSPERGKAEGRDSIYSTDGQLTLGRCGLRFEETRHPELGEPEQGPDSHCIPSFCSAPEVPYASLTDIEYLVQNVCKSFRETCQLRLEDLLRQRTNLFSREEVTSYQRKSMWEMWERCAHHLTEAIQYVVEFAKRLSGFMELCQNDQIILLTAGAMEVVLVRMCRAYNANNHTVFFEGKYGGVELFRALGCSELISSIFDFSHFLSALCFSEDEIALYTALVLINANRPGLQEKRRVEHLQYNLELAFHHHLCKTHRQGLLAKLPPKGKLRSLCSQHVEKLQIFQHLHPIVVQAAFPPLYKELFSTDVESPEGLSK

[2] = test system: IL-17A mRNA expression in EL4/shNC cells; assay: IL-17A mRNA expression in control shRNA EL4/shNC cells; assay type: cell-based, mouse; settings: 10 μM, PMA/ionomycin
[3] = test system: IL-17A mRNA expression in EL4/shRorac cells; assay: IL-17A mRNA expression in RORα/γ-knockdown EL4/shRorac cells; assay type: cell-based, mouse; settings: 10 μM, PMA/ionomycin, RORα/γ double knockdown
Summary of the method: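 EL4/shRorac, a stable RORα/RORγ double-knockdown clone, was made by electroporating a GFP/Neo U6 vector carrying Rora and Rorc shRNAs, then selecting in G418. EL4/shNC (nonsilencing shRNA) served as control. Cells received 10 μM test compound with or without PMA/ionomycin. IL-17 mRNA was measured by real-time RT-PCR, normalized to β-actin, and expressed relative to stimulated vehicle-treated EL4/shNC (=1). Mean ± SD, three experiments.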

[4] = test system: RORα mRNA expression in EL4 cells; assay: RORα mRNA expression in PMA/ionomycin-stimulated EL4 cells; assay type: cell-based, mouse; settings: 6 h
Summary of the method: as §1

CHO-K1 cells = assay: Cytotoxicity check by β-galactosidase activity in the reporter gene assays; assay type: cell-based, Chinese hamster; settings: highest dose (30 μM)
RORα = settings: read-out: Ki, binding to RORα; ref Kumar et al. (2010); cited from earlier work
[5] = test system: RORγ mRNA expression in EL4 cells; assay: RORγ mRNA expression in PMA/ionomycin-stimulated EL4 cells; assay type: cell-based, mouse; settings: 6 h
[6] = PMA/ionomycin-stimulated EL4 cells, 10 μM
[7] = PMA/ionomycin-stimulated EL4 cells

| Compound | IL-17A mRNA expression, real-time PCR [1, 6] | IL-17 gene expression, dose dependence [1] | RORα inverse agonistic activity (in words) (mouse RORα) | RIC20 (20% relative inhibitory concentration), RORγ assay (mouse RORγ) [µM] | RIC20 (20% relative inhibitory concentration), RORα assay (mouse RORα) [µM] | ROR activity (RORγ) (mouse RORγ) | ROR activity (RORα) (mouse RORα) | also measured |
| --- | --- | --- | --- | --- | --- | --- | --- | --- |
| CCCOC/C(=N\c1ccc(Cl)cc1C(F)(F)F)n1ccnc1 [Triflumizole] | significantly inhibited | inhibit IL-17 gene expression in a dose-dependent manner | weak RORα inverse agonists |  |  |  |  |  |
| FC(F)C(F)(F)OCC(Cn1cncn1)c1ccc(Cl)cc1Cl (stereo not drawn) [Tetraconazole] |  | inhibit IL-17 gene expression in a dose-dependent manner | did not show almost any inverse agonistic activity | 15 | > 30 |  |  | IL-17 mRNA expression, real-time PCR [1, 7]: significantly suppressed IL-17 mRNAs |
| CCCN(CCOc1c(Cl)cc(Cl)cc1Cl)C(=O)n1ccnc1 [prochloraz] |  |  |  |  |  | inactive | inactive |  |
| O=S(=O)(c1ccccc1)N(CC(F)(F)F)c1ccc(C(O)(C(F)(F)F)C(F)(F)F)cc1 [T0901317, N-(2,2,2-trifluoroethyl)-N-[4-(2,2,2-trifluoro-1-hydroxy-1-trifluoromethyl-ethyl)-phenyl]-benzene sulfonamide, reference compound] |  |  | weak RORα inverse agonists |  |  |  |  | IL-17A mRNA expression in EL4/shNC cells [2]: showed inhibitory effects on IL-17A mRNA expression; IL-17 mRNA expression in EL4/shRorac cells [3]: also suppressed IL-17 mRNA expression; IL-17A mRNA expression, qualitative RT-PCR ([1]; PMA/ionomycin-stimulated EL4 cells, 0.1, 1, 10 μM, Fig. 4A): inhibited IL-17A mRNA expression in a dose-dependent manner; IL-17A mRNA expression, real-time PCR ([1]; PMA/ionomycin-stimulated EL4 cells, 0.1, 1, and 10 μM): significantly inhibited IL-17A mRNA expression; IL-17A gene expression in non-stimulated EL4 cells ([1]; no PMA/ionomycin stimulation, qualitative RT-PCR): neither T0901317 nor the vehicle induced the expression of IL-17A gene; RORα mRNA expression [4]: did not affect; cytotoxic effects based on β-galactosidase activity (CHO-K1 cells): except for the highest dose (30 μM); Ki (RORα): […]; RORγ mRNA expression [5]: did not affect; RORα agonistic activity (mouse RORα; CHO cell-based reporter gene assay): didn’t show any RORα/γ agonistic activity |
| CC(C)(C)C(=O)C(Oc1ccc(Cl)cc1)n1cncn1 (stereo not drawn) [triadimefon] |  |  |  |  |  | inactive | inactive |  |
| Clc1ccc(CSC(Cn2cncn2)=Nc2ccc(Cl)cc2Cl)cc1 [Imibenconazole] | strongly suppressed IL-17A mRNA expression | inhibit IL-17 gene expression in a dose-dependent manner | weak RORα inverse agonists | 3.3 | 10 |  |  | IL-17A mRNA expression in EL4/shNC cells [2]: showed inhibitory effects on IL-17A mRNA expression; IL-17 mRNA expression in EL4/shRorac cells [3]: also suppressed IL-17 mRNA expression; cytotoxic effects based on β-galactosidase activity (CHO-K1 cells): except for the highest dose (30 μM) |
| CC(C)(C)C(O)C(Oc1ccc(-c2ccccc2)cc1)n1cncn1 (stereo not drawn) [bitertanol] |  |  |  |  |  | inactive | inactive |  |
| CCCCC(O)(Cn1cncn1)c1ccc(Cl)cc1Cl (stereo not drawn) [Hexaconazole] | significantly inhibited | inhibit IL-17 gene expression in a dose-dependent manner | weak RORα inverse agonists | 3.2 | 21 |  |  |  |
| C=CCOC(Cn1ccnc1)c1ccc(Cl)cc1Cl (stereo not drawn) [Imazalil] |  | inhibit IL-17 gene expression in a dose-dependent manner | did not show almost any inverse agonistic activity | 29 | > 30 |  |  | IL-17 mRNA expression, real-time PCR [1, 7]: significantly suppressed IL-17 mRNAs |
| CCCC1COC(Cn2cncn2)(c2ccc(Cl)cc2Cl)O1 (stereo not drawn) [propiconazole] |  |  |  |  |  | inactive | inactive |  |
